Data: ChEMBL document CHEMBL5550188, “Detection of a Mitochondrial Fragmentation and Integrated Stress Response Using the Cell Painting Assay” (2024)
The source made the active and inactive calls. The calls are words filed in the database; no cut-off is given here.

Tests used:
U2OS [1] = experiment: Induction of mitochondrial fragmentation in human U2OS cells assessed as puncta-like staining at 30 uM incubated for 20 hrs by Mito Tracker Deep Red dye based CPA assay; format: functional, cell-based
Summary of the method: (§1)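 Cell Painting: U-2OS were seeded at 1600 cells/well, then dosed 4 h later for 20 h at 37 °C against a matched-% DMSO control. Live cells were stained 30 min with 100 nM MitoTracker Deep Red, then fixed in 3.7% formaldehyde and permeabilized with 0.1% Triton X-100. They were co-stained with phalloidin, concanavalin A, Hoechst, WGA and SYTO 14. Imaging was high-content, run as triplicate plates; features are Z-scores versus DMSO median/MAD.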

U2OS [2] = experiment: Inhibition of cell confluence in human U2OS cells at 10 to 50 uM measured after 48 hrs by PI/caspase-3/7 Green dye based analysis; format: functional; conditions: dose 10-50 µM
Summary of the method: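 U-2OS at 5000/well were incubated overnight, then given medium with compound or DMSO plus propidium iodide and CellEvent Caspase-3/7 Green. Cells were imaged hourly for 48 h by live-cell imaging. Phase confluence gave growth; red and green object confluence gave PI-positive cells and caspase-3/7 activity.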

U2OS [3] = experiment: Effect on mitochondrial respiration in human U2OS cells assessed as suppression of OCR level at 10 to 30 uM measured after 24 hrs by Seahorse analysis; format: functional, cell-based; conditions: dose 10-30 µM
Summary of the method: (§2)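 Seahorse XFp Mito Stress Test on U-2OS, 2 × 10⁵ cells per well, seeded overnight. Assay medium was pH 7.4 DMEM with 2 mM GlutaMAX, 1 mM pyruvate and 25 mM glucose. For acute runs, compound was injected after 5 baseline reads, then 10 reads. Otherwise cells were pretreated 24 h. Then oligomycin A, FCCP and rotenone/antimycin A were added. OCR/ECAR were background-subtracted and normalized to the last baseline (100%). Mean ± SD, n = 3.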

U2OS [4] = experiment: Effect on mitochondrial respiration in human U2OS cells assessed as suppression of OCR level at 10 to 30 uM of acute treatment by Seahorse analysis; format: functional, cell-based; conditions: dose 10-30 µM; summary of the method: as §2
U2OS [5] = experiment: Effect on glycolysis in human U2OS cells assessed as increase in ECAR level at 10 to 30 uM of acute treatment by Seahorse analysis; format: functional, cell-based; conditions: dose 10-30 µM; summary of the method: as §2
U2OS [6] = experiment: Effect on glycolysis in human U2OS cells assessed as increase in ECAR level at highest concentration measured after 24 hrs by Seahorse analysis; format: functional, cell-based; summary of the method: as §2
U2OS [7] = experiment: Effect on mitochondrial membrane potential in human U2OS cells at 30 uM incubated for 24 hrs by TRME staining based analysis; format: functional, cell-based
Summary of the method: (§3)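 U-2OS (5 × 10³/well) were treated 24 h, then given 20 μM FCCP or 0.5% DMSO controls for 10 min. Cells were stained 30 min at 37 °C with 1 μM TMRE plus Hoechst-33342 in complete DMEM, washed, and imaged live in 0.2% BSA/PBS at 10× (TMRE ex/em 549/575 nm).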

U2OS [8] = experiment: Induction of oxidative stress in human U2OS cells assessed as increase in mitochondrial superoxide level at 30 uM incubated for 1 hr by MitoSox Red staining based analysis; format: functional, cell-based
Summary of the method: (§4)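 U-2OS at 15,000/well were preloaded 30 min with 5 μM MitoSOX Red plus Hoechst in plain DMEM. They were then treated 60 min in complete DMEM, fixed in 0.5% paraformaldehyde, and imaged at 10×. Integrated MitoSOX intensity per cell was normalized to DMSO (0%) and 10 μM CDNB (100%). Mean ± SD, n = 3.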

U2OS [9] = experiment: Effect on oxidative phosphorylation in human U2OS cells at 30 uM incubated for 24 hrs by pathway over-representation analysis; format: functional, cell-based
Summary of the method: (§5)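 U-2OS seeded at 1 × 10⁶ cells in T75 flasks, treated next day for 24 h at 37 °C versus DMSO. Cells were lysed by freeze–thaw, reduced with TCEP at 55 °C, alkylated with iodoacetamide, acetone-precipitated and trypsin-digested. Peptides were TMT-labelled, split into 10 fractions by high-pH C18, then run on nanoHPLC-MS/MS (orbitrap). Biological triplicates, with pathway over-representation analysis.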

U2OS [10] = experiment: Effect on mitochondrial dysfunction in human U2OS cells at 30 uM incubated for 24 hrs by pathway over-representation analysis; format: functional, cell-based; summary of the method: as §5
U2OS [11] = experiment: Effect on HIF1 signaling in human U2OS cells at 30 uM incubated for 24 hrs by pathway over-representation analysis; format: functional, cell-based; summary of the method: as §5
HEK-293T = experiment: Upregulation of HIF1 level in HEK293T cells transfected with HIF1/luc at 30 uM incubated for 24 hrs by Renilla luciferase base assay; format: functional, cell-based; conditions: Homo sapiens
Summary of the method: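 HEK293T were co-transfected (Lipofectamine 2000) with a PGK1-HRE-driven destabilized firefly luciferase reporter and constitutive TK-Renilla. Cells were seeded at 2.5 × 10⁴/well, then treated 24 h the next day, with 100 μM CoCl₂ and 10 μM ML228 as controls. Dual-Glo readout: firefly was normalized to Renilla and expressed as fold induction over DMSO.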

U2OS [12] = experiment: Induction of integrated stress response in human U2OS cells assessed as increase ATF4 mRNA level at 30 uM incubated for 24 hrs by RT-qPCR analysis; format: functional, cell-based
Summary of the method: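 U-2OS at 1 × 10⁵/well in 6-well plates were grown 24 h to ~80% confluence, then treated 24 h versus DMSO. Total RNA (DNase-treated) was reverse-transcribed and ATF4 measured by SYBR Green qPCR. Expression was calculated by ΔΔCt against GAPDH, with DMSO set to 100%. Mean ± SD, n = 3.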

U2OS [13] = experiment: Induction of integrated stress response in human U2OS cells assessed as increase ATF4 level at 30 uM incubated for 24 hrs by Western blot analysis; format: functional, cell-based
Summary of the method: (§6)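 U-2OS grown to 80% confluence in 6-well plates were treated 24 h at 37 °C versus DMSO. ATF4 was detected by immunoblotting, with vinculin as reference protein.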

U2OS [14] = experiment: Induction of integrated stress response in human U2OS cells assessed as increase ATF4 level at 50 uM incubated for 24 hrs by Western blot analysis; format: functional, cell-based; summary of the method: as §6
U2OS [15] = experiment: Induction of mitochondrial fragmentation in human U2OS cells assessed as puncta-like staining at 10 uM incubated for 20 hrs by Mito Tracker Deep Red dye based CPA assay; format: functional, cell-based; summary of the method: as §1
U2OS [16] = experiment: Effect on mitochondrial membrane potential in human U2OS cells at 10 uM incubated for 24 hrs by TRME staining based analysis; format: functional, cell-based; summary of the method: as §3
U2OS [17] = experiment: Induction of oxidative stress in human U2OS cells assessed as increase in mitochondrial superoxide level at 10 uM incubated for 1 hr by MitoSox Red staining based analysis; format: functional, cell-based; summary of the method: as §4
U2OS [18] = experiment: Effect on HIF1 signaling in human U2OS cells incubated for 24 hrs by pathway over-representation analysis; format: functional, cell-based; summary of the method: as §5

Row | SMILES | Activity (U2OS [1]) | inhibition (U2OS [2]) | Activity (U2OS [3]) | Activity (U2OS [4]) | Activity (U2OS [5]) | Activity (U2OS [6]) | Activity (U2OS [7]) | Activity (U2OS [8]) | Activity (U2OS [9]) | Activity (U2OS [10]) | Activity (U2OS [11]) | Activity (HEK-293T) | Activity (U2OS [12]) | Activity (U2OS [13]) | Activity (U2OS [14]) | Activity (U2OS [15]) | Activity (U2OS [16]) | Activity (U2OS [17]) | Activity (U2OS [18])
1 | Cc1cccc(-c2[nH]c(C(C)(C)C)nc2-c2ccc3nccnc3c2)n1 | Active | inactive | Active | inactive | inactive | Active | inactive | Active | Active | Active | inactive | Active | Active | Active |  |  |  |  | 
2 | CC(=O)N(O)CCCCCNC(=O)CCC(=O)N(O)CCCCCNC(=O)CCC(=O)N(O)CCCCCN |  |  |  |  |  |  |  |  |  |  |  |  |  |  | inactive |  |  |  | 
3 | COc1cc(OC)c2c(c1Cl)OC1(CCC3(CC1C)OCCc1c3c3cc(C)ccc3n1Cc1ccccc1)C2=O (stereo not drawn) |  | inactive | Active | inactive | inactive | Active |  |  | Active | Active |  |  | Active | Active |  | Active | inactive | Active | inactive
